# High-throughput results deposited in PubChem by several laboratories.
# Only some compounds are listed: those with a hit (about 1.9% of all), similar ones and a draw of the others.
# IMP-1 inh: blocks Pseudomonas aeruginosa IMP-1 metallo-beta-lactamase; purified IMP-1, nitrocefin hydrolysis, epi-absorbance fluorescence; inhibition, % at 5.6 µM; 290,000 tested, 0.45% active;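 active means inhibition above the mean plus 3 SD of all compounds in the same screening run, cut at about 4.5% in these data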;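 further: 0% = IMP-1 with DMSO and 100% = DMSO wells lacking enzyme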
#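 Test system: recombinant IMP-1 enzyme, purified / Medium: HEPES buffer pH 7.1 with ZnSO4 and Brij 35 / Doses: single dose, 5.6 µM / Times: 25 °C, 15 min preincubation, 25 min reaction / Detection: Epi-absorbance via hydrolysed-nitrocefin quenching of white-plate fluorescence, 480/530 nm, EDTA stop / Evaluation: percent inhibition from optical density relative to buffer-blank wells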
# VIM-2 inh: blocks Pseudomonas aeruginosa VIM-2 metallo-beta-lactamase | inhibition, % at 5.6 µM | 290,000 tested, 0.89% active | purified VIM-2, nitrocefin hydrolysis, epi-absorbance fluorescence;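 active means inhibition above the mean of all tested compounds plus 3 SD, cutoff set per screening run, cut at about 7.5% in these data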;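 further: red hydrolysis product quenches plate fluorescence so inhibitors raise well fluorescence; 0% = enzyme with DMSO and 100% = DMSO without enzyme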
# HCV core dimer: blocks dimerization of HCV core protein. TR-FRET GST/Flag-core106 dimerization, 1536-well. inhibition, % at 5 µM. 300,000 tested, 0.33% active. AID 1899;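 active means inhibition above the mean of all tested compounds plus 3 SD, set per screening campaign, cut at about 45% in these data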
#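 assay system = GST-tagged and Flag-tagged HCV core protein residues 1-106 | controls = unlabelled core106 and no-GST-core106 wells | incubation = compound-protein-antibody incubation 4 h at 22.5 °C | probe or stimulus = Eu donor and XL665 acceptor anti-tag antibodies | read-out = % inhibition based on acceptor/donor emission ratio | signal = TR-FRET 671 and 617 nm emission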
# NadD inh: NadD (S. aureus) enzyme inhibition. purified NadD enzyme, colorimetric absorbance read-out. inhibition, % at 20 µM. 360,000 tested, 0.78% active. AID 602399; in the data active means inhibition above about 26%
# An asterisk follows results filed as active; x = not tested or not shown.
SMILES,IMP-1 inh,VIM-2 inh,HCV core dimer,NadD inh
OC(c1cccc(Cl)c1)c1nc(-c2cccc3cccnc23)cs1 (stereo not drawn),x,x,x,3
C=CCn1cc(/C=N/NC(=O)COc2cccc3cccnc23)c2ccccc21,2,9.3*,7,4
CCn1c2ccccc2c2cc(NC(=O)COC(=O)c3ccccc3O)ccc21,-2,-3,16,14
CCCNC(=O)C1(C)CCN(C(=O)c2ccc(F)c(Cl)c2)C1 (stereo not drawn),x,x,x,-5
CN(C)S(=O)(=O)c1cc(NC(=O)CN2CCCc3ccccc32)ccc1Cl,-2,1,2,18
CC(=O)Nc1ccc(NC(=O)COC(=O)COc2ccc3ccccc3c2)cc1,x,x,x,-9
Nc1nc2c3ccccc3nc(C3CC3)n2n1,-3,8.2*,-2,-5
CCC(C)C(NC(=O)CCC(=O)OCC(=O)[C@@]1(O)CCC2[C@@H]3CCC4=CC(=O)C=C[C@]4(C)C3[C@@H](O)C[C@@]21C)C(=O)O (stereo partly drawn),-3,1,-2,1
Cc1cc([N+](=O)[O-])ccc1NC(=O)CSc1nnc(C)n1C,1,-2,-9,-1
Cc1ccc(NC(=O)Cc2ccc(-c3ccccc3)cc2)nc1,12*,0,23,4
Cc1[nH]c2ccccc2c1/C=N/Nc1ccc([N+](=O)[O-])cc1S(=O)(=O)Nc1ccc(Cl)cc1,-7,-2,-2,38*
CCC(=O)N1CC2(CC(c3cccc(NC(=O)CC(c4ccccc4)c4ccccc4)c3)=NO2)C[C@H]1C(N)=O (stereo partly drawn),x,x,-3,-7
O=C(CN1C(=O)S/C(=C\c2ccccc2)C1=O)NCCCn1ccnc1,0,0,5,6
CCC(C)(C)c1ccc(OCCCC[n+]2cccc(C)c2)c(C(C)(C)CC)c1,-4,-3,x,9
COCCNC(=O)C(=O)NCC1OCCN1S(=O)(=O)c1ccc(F)cc1 (stereo not drawn),-4,-4,-5,0
COc1cccc(N=Nc2c(N)[nH]n3c(=O)cc(-c4ccccc4)nc23)c1,-3,2,9,42*
FCCCOc1ccc(-c2nccc(-c3ccc(F)cc3)n2)cc1,-2,-1,-4,3
O=C(O)c1ccc(NCCC2=CCCCC2)c([N+](=O)[O-])c1,-3,-2,4,-4
Cc1ccc(/C=C2\CCC3=C2OC(N)=C(C#N)C3c2ccc(C)cc2)cc1 (stereo not drawn),4,1,76*,46*
O=C(NCc1ccco1)c1cc2nc(C3CC3)cc(C(F)(F)F)n2n1,-1,1,15,10
COc1ccc(O)c(/C=N/NC(=S)Nc2cccc(S(=O)(=O)N(C)C)c2)c1,-4,11*,2,-1
Cc1ccc(-n2c(SCC(=O)NCc3ccco3)nc3sc4c(c3c2=O)CC(C)(C)SC4)cc1,-2,1,68*,17
O=C1C(=O)c2cccnc2-c2ncccc21,x,x,x,40*
CC(=O)C1=C(O)C(=O)N(CC#N)C1c1cccs1 (stereo not drawn),6.2*,-2,9,-4
CSc1nc2sc3c(c2c(=O)n1C)CCCC3,-1,-1,3,0
SMILES,IMP-1 inh,VIM-2 inh,HCV core dimer,NadD inh
CCCCC(=O)N(Cc1ccc(-c2ccccc2-c2nn[nH]n2)cc1)[C@H](C(=O)O)C(C)C,11*,-3,0,x
O=C(CCS(=O)(=O)c1ccc(Cl)cc1)NCCc1c[nH]c2ccccc12,-3,-1,5,-1
COc1ccccc1C(=O)OCC(=O)NC1CCCC1,-2,-2,-13,-2
CCOC(=O)c1c(NC(=O)c2ccc(S(=O)(=O)N3CCOCC3)cc2)sc2c1CCN(C)C2,2,8.6*,8,-7
O=C(O)CCCCCN1C(=O)/C(=C\c2cn(-c3ccccc3)nc2-c2cccs2)SC1=S,-3,-2,19,32*
Cc1nnc2c3ccccc3c(-c3ccc(O)cc3)nn12,-4,10*,-1,-8
C=CCn1c(SCC(=O)NC(=O)Cc2ccccc2)nnc1-c1ccccc1F,x,x,x,0
Cn1c(N)c(C(=O)COC(=O)c2ccnc3ccccc23)c(=O)n(C)c1=O,-5,9.7*,0,2
Cc1c2ccccc2nc2ccccc12,x,x,-8,1
Oc1ccc(/C=N/Nc2nc(-c3cccnc3)nc3ccccc23)c(O)c1,0,-3,-1,39*
Cn1c(=O)c2sccc2n2c(CCCC(=O)NC3CCN(Cc4ccccc4)CC3)nnc12,0,10*,-2,-3
COCCCn1c(-c2ccc(Cl)cc2)n[nH]c1=S,-3,6,2,2
CCOc1ccc(C2/C(=C(/O)c3ccc4c(c3)CC(C)O4)C(=O)C(=O)N2CCCn2ccnc2)cc1OCC (stereo not drawn),0,-1,13,10
COc1ccc(OC)c(NC(=O)CSc2nc3[nH]c(=O)[nH]c(=O)c3s2)c1,x,x,x,11
CC(Oc1cc2oc(=O)c3c(c2cc1Cl)CCC3)C(=O)NCc1cccnc1 (stereo not drawn),-3,11*,4,0
Cc1ccc2cc(CN(CCCN(C)C)C(=S)NCc3ccccc3)c(=O)[nH]c2c1C,-2,9.8*,-4,-10
COc1ccc(CCN(C)C2CCCN(C(=O)Cn3cnnn3)C2)cc1OC (stereo not drawn),1,0,-4,-5
O=Cc1coc2c(ccc3ccccc32)c1=O,32*,1,22,x
Cc1cccc(NC(=S)NNC(=O)c2cc3c(s2)CCC(C)C3)c1C (stereo not drawn),-3,-3,8,2
COc1ccccc1CC(=O)N1CCN(c2ccccn2)CC1,5.9*,-1,-3,4
CCOC(=O)C1CCN(C(=O)Nc2c(-c3ccccc3)noc2C)CC1,-1,-3,-1,-7
CCn1c(=S)[nH]c2scc(-c3cccs3)c2c1=O,-3,-4,x,-3
Cc1ccccc1NC(=O)c1c(C)[nH]c(=S)c(C#N)c1-c1ccco1,17*,-1,16,9
CC(C)OCCCNC(=S)NNC(=O)c1ccc(Cl)c(Cl)c1,0,0,-6,2
Cc1csc(NC(=O)CCc2nc3ccccc3s2)n1,-4,-1,55*,5
Cc1ccc(C)c(S(=O)(=O)N2CCCOC2CNC(=O)C(=O)NC2CC2)c1 (stereo not drawn),0,-2,2,-2
COc1ccc(-c2nn(-c3ccccc3)cc2/C=C2/SC(=S)N(CCC(=O)O)C2=O)c(C)c1,-1,-1,20,25
NC(=O)c1ccsc1NC(=O)COC(=O)Cc1ccccc1Cl,x,x,x,-4
Cc1cc(=O)oc2c(C)c(OCC(=O)NCCCN3CCOCC3)ccc12,-1,7.8*,-2,-7
O=C1C(=Cc2cn(-c3ccccc3)nc2-c2ccc(OCc3ccc(Cl)cc3)cc2)SC(=S)N1CCS(=O)(=O)O,x,x,x,60*
